High-throughput results (PubChem)
PPC-1+TRAIL kill: compounds killing PPC-1 cancer cells with TRAIL present (potentiator screen, no TRAIL-free arm); cell killing (% activity), % at 4 µM or 5 µM; 220,000 compounds, 0.41% hits; PPC-1 cells + TRAIL, ATPLite viability luminescence;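 active means cell killing above 50% in the first pass at 4 µM, then a duplicate retest at 5 µM averaging 50% or more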
FLuc act counter: affects firefly luciferase, flagging false hits in luciferase stimulation screens | AID 1027 | ATPlite luciferase biochemical, luminescence, 10 min; 0 = ATP-free wells, 1 = DMSO control | P08659 | 200,000 tested, under 10 active | activation factor at 10 µM;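 active means luciferase activation factor, scaled between plate controls, of at least 2 with compound at 10 µM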
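System: Luciferase/luciferin detection reagent, cell-free biochemical luciferase assay | Medium: PBS buffer for ATP | Dosing: Test compounds dosed from 2 mM stocks in 100% DMSO | Timing: 10 min at ambient temperature | Signal: Luminescence measurement of luciferase light output | Evaluation: Luciferase activation, seen as luminescence increase over controls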
FLuc inhib CS: Photinus pyralis luciferase inhibition counter-screen; P08659; AID 1006; 200,000 compounds, 1.5% hits; ATPLite firefly luciferase biochemical luminescence, 10 min; inhibition, % at 10 µM;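 active means inhibition above about 50% when tested at 10 µM, limit read from the data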
TRAIL sens C8: sensitizes caspase-8 expressing cells to TRAIL; NB7+C8 cells + TRAIL, ATPlite viability luminescence; inhibition (viability loss, TRAIL sensitization), % at 10 µM; 360,000 compounds, 1% hits; AID 624354;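 active means compounds causing at least 50% loss of cell viability in the single-dose screen, relative to plate controls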
A number is an active result; – = inactive; · = not tested or not shown. Hits are enriched below; roughly 1.5% of the tested compounds scored in any of these assays.

SMILES | PPC-1+TRAIL kill | FLuc act counter | FLuc inhib CS | TRAIL sens C8
C/C(=N\NC(=O)c1ccc(F)cc1)c1ccccn1 | · | · | · | 55.0
NC(=S)n1[nH]c(-c2ccc([N+](=O)[O-])cc2)c(N=Nc2cccc([N+](=O)[O-])c2)c1=O | – | – | – | 52.9
O=C(Nc1nc(-c2cccs2)cs1)c1ccco1 | – | – | 53.3 | –
COc1cccc(C(=S)N2CCCC2)c1OC | · | · | · | –
COc1cccc(-c2nnc(-c3ccco3)o2)c1 | – | – | 54.1 | –
COc1ccc(CCNC(=O)c2cccc(S(=O)(=O)N3CCCC3)c2)cc1OC | · | · | · | –
COC(=O)[C@H](CC(C)C)NC(=O)/C=C/[C@H]1O[C@@H](n2ccc(=O)[nH]c2=O)[C@H](O)[C@@H]1O | · | · | · | –
COc1ccc(S(=O)(=O)n2nc(C)cc2C)cc1OC | · | · | · | –
Cc1cc(NC2CCCC2)n2ncc(-c3ccccc3)c2n1 | · | · | · | 59.4
CCN1CCN(Cc2ccc(NC(=O)c3cc(NC(=O)c4ccc5n[nH]nc5c4)cc(OC)c3)cc2C(F)(F)F)CC1 | – | · | · | –
CCCCNC(=O)O[C@@H]1C[C@H]2CCC(=O)N3CC[C@@H](C1)[C@@H]23 | · | · | · | –
CCC(=O)c1ccc(OCC(=O)OCC(=O)N2CCCc3ccccc32)cc1 | · | · | · | 88
CCOc1ccccc1N1CCN(C(=O)c2ccc(OCC(=O)N3CCOCC3)c(OC)c2)CC1 | · | · | · | –
COc1cc(C(=O)Nc2nc3ccccc3[nH]2)ccc1OC(F)F | – | · | · | 47.5
c1ccc(-c2cc3ccccc3cn2)cc1 | · | · | · | –
CCc1nc2c(OCC=C(C)C)cccn2c1N(C)C(=O)c1ccc(OC)cc1 | · | · | · | –
COc1cc(/C=N/Nc2ccccn2)cc(OC)c1O | – | – | 78 | –
CCOc1ccc(NC(=O)c2nsc(Cl)c2Cl)cc1 | – | – | 51 | –
Cc1ccc(C(=O)Nc2ccc(Cl)cn2)cc1 | – | – | 74 | 62
N#Cc1c(/N=C/c2ccc(Br)s2)sc2c1CCC2 | – | – | – | –
O=C(C=Cc1ccccc1)c1cccs1 | · | · | · | –
Cc1ccc(-c2cn3nc(C)c(C)nc3n2)cc1 | – | – | 75.1 | –
Nc1nc(N)c2nc(-c3ccccc3)c(N)nc2n1 | – | – | – | 78.6
CN(C)c1ccc(CNc2ccc3c(c2)ncn3C(C)(C)C)cc1 | · | · | · | –
Cc1ccc(S(=O)(=O)N2CCC(C(=O)NCC3CC3)CC2)cc1 | · | · | · | –
SMILES | PPC-1+TRAIL kill | FLuc act counter | FLuc inhib CS | TRAIL sens C8
COc1ccc(S(=O)(=O)N2CCOCC2)cc1C(=O)N(C)Cc1ccco1 | · | · | · | –
Cc1ccc(CC(=O)O/N=C(\N)c2ccccn2)cc1 | · | · | · | –
COc1cccc(C(=O)Nc2ccc(-c3nnc(-c4ccco4)o3)cc2)c1 | – | – | – | –
CC(C)C(NC(=O)c1ccccc1)c1nnc(SCC(=O)NC2CCCC2)n1C (stereo unspecified) | · | · | · | –
Cc1ccc2oc(=O)c3cc(C(=O)NCCCN4C(C)CCCC4C)sc3c2c1 (stereo unspecified) | · | · | · | –
CCS(=O)(=O)c1ncc(Cl)c(C(=O)Nc2ccc(S(=O)(=O)N3CCCC(C)C3)cc2)n1 (stereo unspecified) | · | · | · | 96.2
COc1ccc([C@H]2CC(=O)C=C(c3ccc(Oc4ccccc4)cc3)C2)cc1OC | · | · | · | –
COc1ccc(-c2cc3cc4c(cc3cn2)OCO4)cc1 | · | · | · | 54
CCN1CCN(Cc2ccc(NC(=O)c3cc(NC(=O)c4cc5cccc(OC)c5o4)cc(OC)c3)cc2C(F)(F)F)CC1 | – | · | · | 94.8
COc1ccc(NC(=O)C2CCCN(S(=O)(=O)c3cccc4nonc34)C2)cc1OC (stereo unspecified) | – | – | – | –
O=C1NC(C2CC3C=CC2C3)Nc2ccccc21 (stereo unspecified) | · | · | · | –
CCc1ccc(C(=O)Cn2ncc(Cl)c(Cl)c2=O)cc1 | – | – | – | 97
CC1CN(CCC(=O)Nc2ccccc2F)CC(C)O1 (stereo unspecified) | · | · | · | –
COC(=O)C1=C(C)N(Cc2ccccc2)C(=NCC(C)C)N[C@H]1c1cccc(F)c1 | · | · | · | –
Cc1cc(C2=NNC(=Nc3ccccc3)SC2)c(C)n1C | – | – | 61 | –
COC(=O)c1nn(-c2ccc(-c3ccccc3)cc2)cc1O | – | – | 80.1 | 58.1
CC(=O)Nc1sc2c(c1-c1nc3ccccc3s1)CN(C(C)C)CC2 | · | · | · | 53.6
Cc1cc(Cl)n2c(nc3cc(F)c(F)cc32)c1C#N | – | – | – | 74
Cc1ccc(C(=O)/C=C/Nc2ccc3c(c2)OCO3)cc1 | – | – | 80 | 61
CC1(C(=O)NCC2CCOCC2)Cc2c(-c3cccc(C(F)(F)F)c3)ccnc2O1 (stereo unspecified) | · | · | · | –
Cc1[nH]n(C(N)=S)c(=O)c1N=Nc1cc(-c2ccc(Br)cc2)[nH]n1 | – | – | 56.4 | –
Cc1cccc(/C(N)=N/OC(=O)c2ccco2)c1 | – | – | 55.6 | –
